# From ChEMBL document CHEMBL4304819, “Natural product pectolinarigenin exhibits potent anti-metastatic activity in colorectal carcinoma cells in vitro and in vivo” (2019)
# The source made the active and inactive calls. No cut-off for these calls is given here.
# Legend:
# [1] = test system: CT26; assay: Antimigratory activity against mouse CT26 cells assessed as inhibition of cell migration after 48 hrs by crystal violet staining based Boyden-chamber cell migration assay; type: functional
# Summary of the method: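 Boyden chamber, 8 μm pores: 1 × 10^5 cells in serum-free medium above, 10% FBS medium below, compound at various concentrations in both chambers; migration 48 h. Non-migrated cells swabbed off; migrated cells fixed in methanol, stained 0.5% crystal violet 20 min, counted in six random fields under light microscope; expressed as % inhibition versus untreated.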
# [2] = test system: CT26; assay: Induction of apoptosis in mouse CT26 cells assessed as late apoptotic cells at 40 uM after 48 hrs by Annexin V-FITC/propidium iodide staining-based flow cytometric analysis (reference value: 6.49 %); type: functional
# Summary of the method: (§1)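 CT26 cells seeded at 1–2 × 10^5 per well in six-well plates for 24 h, then exposed to PEC (0–40 μM) for 24 or 48 h. Cells harvested, washed twice in cold PBS, stained with Annexin V-FITC/PI and read by flow cytometry. Early apoptotic = Annexin V+ only; late apoptotic = Annexin V+/PI+. Mean ± SD of three experiments.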
# [3] = test system: HCT-116; assay: Induction of apoptosis in human HCT116 cells assessed as viable cells at 20 uM after 48 hrs by Annexin V-FITC/propidium iodide staining-based flow cytometric analysis (reference value: 86.7 %); type: functional; details: HCT-116, 48 h, read-out: Activity
# Summary of the method: (§2)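 Cells (1–2 × 10^5 per well) seeded in six-well plates 24 h, treated at 0–40 μM for 24 h or 48 h, harvested, washed twice in cold PBS, stained with Annexin V-FITC/PI and analysed by flow cytometry; early (Annexin V only) and late (Annexin V and PI) apoptotic fractions quantified; three experiments.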
# [4] = test system: HCT-116; assay: Induction of apoptosis in human HCT116 cells assessed as early apoptotic cells at 40 uM after 48 hrs by Annexin V-FITC/propidium iodide staining-based flow cytometric analysis (reference value: 1.23 %); type: functional; summary of the method: as §2
# [5] = test system: HCT-116; assay: Antimetastatic activity against human HCT116 assessed as inhibition of MMP-9 expression after 48 hrs by Western blot analysis; type: functional, cell-based
# Summary of the method: (§3)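 Cells treated 48 h at 0, 10, 20 and 40 μM, washed in cold PBS, lysed in RIPA; protein equalized by Lowry assay, resolved by SDS-PAGE, transferred to PVDF, blocked 1 h at 37 °C, primary antibody overnight at 4 °C, secondary 1 h, ECL detection, densitometry. β-actin loading control.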
# [6] = test system: HCT-116; assay: Induction of apoptosis in human HCT116 cells assessed as increase in Bax protein expression up to 40 uM after 48 hrs by Western blot analysis; type: functional, cell-based; summary of the method: as §3
# [7] = test system: HCT-116; assay: Induction of apoptosis in human HCT116 cells assessed as early apoptotic cells at 20 uM after 48 hrs by Annexin V-FITC/propidium iodide staining-based flow cytometric analysis (reference value: 1.23 %); type: functional; summary of the method: as §2
# [8] = test system: CT26; assay: Induction of apoptosis in mouse CT26 cells assessed as necrotic cells at 10 uM after 48 hrs by Annexin V-FITC/propidium iodide staining-based flow cytometric analysis (reference value: 1.80 %); type: functional; summary of the method: as §1
# [9] = test system: HCT-116; assay: Induction of apoptosis in human HCT116 cells assessed as necrotic cells at 20 uM after 48 hrs by Annexin V-FITC/propidium iodide staining-based flow cytometric analysis (reference value: 8.24 %); type: functional; summary of the method: as §2
# [10] = test system: CT26; assay: Antiinvasive activity against mouse CT26 cells after 48 hrs by crystal violet staining based light microscopic analysis; type: functional, cell-based
# Summary of the method: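 Transwell membrane upper surface coated with Matrigel diluted 1:5 in serum-free medium. 5 × 10^4 cells in serum-free medium in upper part, 10% FBS medium below, treated with various concentrations for 48 h. Non-invading cells removed; underside cells fixed in methanol, stained with 0.5% crystal violet, counted by light microscopy; expressed as % inhibition versus untreated.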
# [11] = test system: CT26; assay: Antimetastatic activity against mouse CT26 cells allografted in Balb/c mouse assessed as increase in infiltration of CD8+ T cells in blood at 50 mg/kg, ip administered daily for 14 days starting from 6 days post implantation flow cytometric analysis (reference value: 1.35 %); type: functional
# [12] = test system: HCT-116; assay: Induction of apoptosis in human HCT116 cells assessed as decrease in Bcl-2 protein expression up to 40 uM after 48 hrs by Western blot analysis; type: functional, cell-based; summary of the method: as §3
# [13] = test system: CT26; assay: Induction of apoptosis in mouse CT26 cells assessed as decrease in Bcl-2 protein expression up to 40 uM after 48 hrs by Western blot analysis; type: functional, cell-based; summary of the method: as §3
# [14] = test system: HCT-116; assay: Anticlonogenic activity against human HCT116 cells assessed as reduction in colony formation up to 40 uM incubated for 24 hrs supplemented with fresh medium containing compound every 3 days for 12 days by crystal violet staining-based microscopic analysis; type: functional, cell-based
# Summary of the method: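 Cells seeded at 400–800 per well in 6-well plates; after 24 h, treated with 0–40 μM in fresh medium (with or without compound) replaced every three days for 12 days. Colonies fixed in methanol, stained with 0.5% crystal violet for 15 min and counted by microscope; reported as surviving colonies, mean ± SD of three experiments.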
# [15] = test system: CT26; assay: Antimetastatic activity against mouse CT26 cells allografted in Balb/c mouse assessed as reduction in weight of tumour nodules weight at 50 mg/kg, ip administered daily for 14 days starting from 6 days post implantation; type: functional, organism-based
# Summary of the method: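 Female BALB/c mice (6–8 weeks) injected ip with 5 × 10^5 CT26 cells; from day 6, randomized (eight per group) to ip vehicle, 25 or 50 mg/kg once daily for 14 days. Abdominal circumference and body weight every 3 days; abdominal nodules counted by eye and weighed; spleens assessed; paraffin tumour sections immunostained (Ki-67, MMP-9, p-Stat3) with DAB detection.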
# [16] = test system: CT26; assay: Induction of apoptosis in mouse CT26 cells assessed as early apoptotic cells at 40 uM after 48 hrs by Annexin V-FITC/propidium iodide staining-based flow cytometric analysis (reference value: 2.84 %); type: functional; summary of the method: as §1
# [17] = test system: CT26; assay: Antimetastatic activity against mouse CT26 cells assessed as inhibition of MMP-9 expression after 48 hrs by Western blot analysis; type: functional, cell-based; summary of the method: as §3
# [18] = test system: CT26; assay: Antimetastatic activity against mouse CT26 cells allografted in Balb/c mouse assessed as decrease in CD11b-positive/Gr1-positive myeloid cells level in tumour at 50 mg/kg, ip administered daily for 14 days starting from 6 days post implantation flow cytometric analysis (reference value: 10 %); type: functional; set-up: scale not given: the % may be the effect or the level left
# [19] = test system: CT26; assay: Induction of apoptosis in mouse CT26 cells assessed as increase in Bax protein expression up to 40 uM after 48 hrs by Western blot analysis; type: functional, cell-based
# Summary of the method: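 CT26 cells exposed 48 h to PEC at 0, 10, 20 and 40 μM, washed twice in cold PBS, lysed in RIPA. Protein measured by Lowry and equalized, run on SDS-PAGE, blotted to PVDF. Blocked 1 h at 37 °C, primary antibodies (Bax, Bcl-2, pro-caspase-3, cleaved caspase-3) overnight at 4 °C, secondary 1 h, ECL detection, densitometry.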
# [20] = test system: HCT-116; assay: Induction of apoptosis in human HCT116 cells assessed as late apoptotic cells at 20 uM after 48 hrs by Annexin V-FITC/propidium iodide staining-based flow cytometric analysis (reference value: 3.87 %); type: functional; summary of the method: as §2
# [21] = test system: CT26; assay: Antimetastatic activity against mouse CT26 cells allografted in ip dosed Balb/c mouse assessed as decrease in CD11b-positive/Gr1-positive myeloid cells level in peripheral blood administered daily for 14 days starting from 6 days post implantation by flow cytometric analysis; type: functional, organism-based
smiles,measurement,setting,value
COc1ccc(-c2cc(=O)c3c(O)c(OC)c(O)cc3o2)cc1 [PECTOLINARIGENIN],inhibition,[1],Dose-dependent effect
same,Activity,[2],13.4%
same,viability at 20 µM,[3],79.2%
same,Activity,[4],9.42%
same,inhibition,[5],Dose-dependent effect
same,Activity,[6],Active
same,Activity,[7],8.86%
same,Activity,[8],3.82%
same,Activity,[9],4.55%
same,inhibition,[10],Dose-dependent effect
same,Activity,[11],4.17%
same,Activity,[12],Active
same,Activity,[13],Active
same,inhibition,[14],Active
same,Activity,[15],Active
same,Activity,[16],16.2%
same,inhibition,[17],Dose-dependent effect
same,Activity,[18],6.47%
same,Activity,[19],Active
same,Activity,[20],7.36%
same,Activity,[21],Dose-dependent effect
